Most compounds without a hit are left out; they make up all but 3.8% or so of the library.
KCNK9 inh = KCNK9 potassium channel inhibitors, primary screen, HEK293 cells, thallium flux. 310,000 tested, 1.2% active. Potassium channel subfamily K member 9 (Homo sapiens), Q9NPC2. B-score at 10 µM. AID 488922, 2010. FluxOR thallium flux fluorescence; stronger effect = lower value;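 active means ratio B-score over 3 SD below the library mean, with starting fluorescence within 5 SD of its mean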;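 further: negative B-score means less thallium flux so channel inhibition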
Kir21 inh = inhibitors of mouse Kir2.1 inward-rectifier potassium channel; B-score at 10 µM; HEK293-Kir2.1, FluxOR thallium flux fluorescence; stronger effect = lower value; Inward rectifier potassium channel 2 (Mus musculus), P35561; 310,000 tested, 0.85% active;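 active means fluorescence ratio B-score at or below minus 3 SD of library scores, with starting-brightness B-score within 2 SD, cut at about -4.2 in these data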;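 further: channel flux triggered by added potassium and thallium sulfate stimulus; B-score of peak minus minimum fluorescence over baseline after thallium stimulus; more negative B-score means stronger Kir2.1 block with less thallium influx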
KCNK3 inh = human KCNK3 channel inhibitors, primary screen, CHO cells, FluxOR thallium flux, B-score | Potassium channel subfamily K member 3 (Homo sapiens), O14649 | FluxOR fluorescence; stronger effect = lower value | B-score at 10 µM | 340,000 tested, 0.84% active | AID 602410, 2012;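 active means B-score under library mean minus 4 SD, starting fluorescence ratio at most library mean plus 5 SD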;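 further: more negative B-score means stronger inhibition of thallium flux through KCNK3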
Target sequence (O14649 whole entry, looked up): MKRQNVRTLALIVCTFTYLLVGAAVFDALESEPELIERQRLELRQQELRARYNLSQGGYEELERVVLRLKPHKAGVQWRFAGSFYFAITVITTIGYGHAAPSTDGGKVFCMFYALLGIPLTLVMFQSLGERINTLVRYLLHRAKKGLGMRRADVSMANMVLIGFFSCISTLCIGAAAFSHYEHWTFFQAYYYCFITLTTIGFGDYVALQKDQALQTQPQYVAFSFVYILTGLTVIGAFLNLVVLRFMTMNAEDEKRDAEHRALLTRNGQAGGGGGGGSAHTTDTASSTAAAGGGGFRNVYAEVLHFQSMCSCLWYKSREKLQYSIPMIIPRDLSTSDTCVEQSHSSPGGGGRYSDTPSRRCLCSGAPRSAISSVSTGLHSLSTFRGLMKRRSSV
KCNQ1 pot = potentiators or activators of KCNQ1 channel, primary screen, cell-based, thallium flux, high-throughput | CHO-K1 KCNQ1, thallium flux FluxOR fluorescence; stronger effect = higher value | B-score at 10 µM | 310,000 tested, 0.35% active | AID 2648, 2010;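 active means fluorescence ratio B-score, a plate-corrected score, at least three library SD, with initial intensity B-score within 5 SD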
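Assay system: CHO-K1 cells stably expressing KCNQ1; Medium: assay buffer with matched DMSO; Also added: K+/Tl+ depolarizing stimulus; Dosing: single dose; Timing: dye 90 min, compound 20 min, room temperature; Measured by: kinetic FluxOR thallium fluorescence, 10-s 1-Hz baseline, 110-s post-stimulus read; Read-out: peak-minus-minimum fluorescence over initial fluorescence, negative-control normalized, B-scored.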
KCNQ1 block = inhibitors of human KCNQ1 channel, primary screen, cell-based, thallium flux, high-throughput. 310,000 tested, 1.3% active. Potassium voltage-gated channel subfamily KQT member 1 (Homo sapiens), P51787. CHO-K1 KCNQ1, FluxOR thallium flux fluorescence; stronger effect = higher value. AID 2642, 2010. B-score at 10 µM;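 active means compounds whose thallium flux B-score, printed positive for inhibition, exceeds three library SD while starting fluorescence stays within three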;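 further: channel opened by potassium depolarization with thallium stimulus after 20 min compound exposure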
hERG rescue = hERG rescue from dofetilide block, primary screen, cell-based, CHO-hERG, FluxOR thallium flux, dofetilide IC70; Voltage-gated inwardly rectifying potassium channel KCNH2 (Homo sapiens), Q12809; dofetilide IC70 present; activation (rescue from dofetilide block), less the hit threshold, % at 10 µM; 310,000 tested, 0.51% active; AID 1511, 2009;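 active means activation above the mean of controls blocked by dofetilide plus 5 SD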;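 further: thallium influx through hERG after potassium depolarization seen as dye fluorescence rise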
KCNK9 inh conf = KCNK9 potassium channel inhibitors, confirmation, HEK293 cells, thallium flux, duplicate; 4,900 tested, 43% active; shares compounds with KCNK9 inh; inhibition, % at 10 µM; AID 492992, 2010; FluxOR thallium flux fluorescence;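 active means thallium signal inhibited by more than 5 SD of the compound-free buffer control wells, on both duplicate plates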;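 further: 0% = assay buffer control wells without compound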
Kir21 sel = mouse Kir2.1 channel inhibition, confirmation, selectivity assay for KCNK9 modulator project, cell-based, HEK293, thallium flux | shares compounds with KCNK9 inh | Kir2.1 cells, FluxOR thallium flux fluorescence | inhibition, % at 10 µM | 4,900 tested, 4% active;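 active means thallium signal drop more than 5 SD beyond the mean of the no-compound control wells, seen in both duplicate plates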;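 further: signal is fluorescence rise after thallium addition divided by baseline fluorescence; plate controls were assay buffer only for no effect and full block by chlorpromazine control for full effect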
KCNK9 uninduced = thallium flux in non-induced HEK293 cells, confirmation, counter-screen for KCNK9 inhibitor project, cell-based, second counter screen, non-induced KCNK9-HEK293; shares compounds with KCNK9 inh; FluxOR thallium flux; inhibition, % at 10 µM; 4,900 tested, 40% active;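 active means thallium signal drop beyond 5 SD of the untreated control mean, on both duplicate plates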;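 further: plate controls were buffer only IC0 wells for no effect and SID17386958 at its maximal inhibitory level for full effect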
* hit, by the source's call; i = inactive; · = no result given.

SMILES	KCNK9 inh	Kir21 inh	KCNK3 inh	KCNQ1 pot	KCNQ1 block	hERG rescue	KCNK9 inh conf	Kir21 sel	KCNK9 uninduced
CCOc1ccc(-c2nnc3ccc(SCC(=O)Nc4nc5ccc(C)cc5s4)nn23)cc1	-11*	-0.33	i	i	i	-12	70%*	i	i
Cc1ccc(CCNC(=O)C(C)n2nc(C)c3c(C)n(-c4ccccc4)nc3c2=O)cc1 (centres undefined)	i	1.3	i	i	i	-7	·	·	·
Cc1cc(C)cc(NC(=O)CN2CCc3cc4c(cc3C2C)OCCCO4)c1 (centres undefined)	i	0.02	i	i	i	-8	i	i	i
Fc1ccc(C2=Nc3cccc4cccc(c34)N2)cc1	i	-0.07	i	i	i	-1	·	·	·
Cc1ccc(N2C(S)=C(C#N)C(=O)NC2c2cccs2)cc1 (centres undefined)	i	0.99	i	i	i	-9	·	·	·
CN1CCN(S(=O)(=O)c2cc([N+](=O)[O-])ccc2Cl)CC1	i	-2.5	i	i	i	-8	·	·	·
CCN(CC)S(=O)(=O)c1ccc(N2CCOCC2)c(NC(=O)c2cc3ccccc3oc2=O)c1	-12*	0.42	i	i	i	-1	55%*	i	i
CCOc1ccccc1Nc1ccnc2cc(Cl)ccc12	i	0.48	i	i	i	-12	·	·	·
O=S(=O)(Nc1ncnc2scc(-c3ccc(F)cc3)c12)c1cc(F)ccc1F	i	-0.03	i	i	6*	-19	i	i	i
Cc1ccc(C(=O)NNC(=O)c2ccc3ncccc3c2)cc1	i	-0.44	i	i	i	0	·	·	·
Cc1cc(C)c2c(N)c(C(=O)c3ccc(Cl)c(Cl)c3)sc2n1	i	0	i	i	i	-13	·	·	·
Clc1ccc(/C=C\c2nccc3c2[nH]c2ccccc23)cc1	i	1.6	i	i	i	-19	·	·	·
COc1ccc(CNC(=O)/C(C#N)=C2\N=C(NC(=O)c3cccs3)c3ccccc32)cc1	i	0.52	i	i	i	-8	i	i	i
Cc1cc(C)cc(CC2CC(=O)N(c3ccc4c(c3)OCCO4)C2=O)c1 (centres undefined)	i	-1.1	i	i	i	-3	i	i	i
CC(C)N(Cc1ccccc1)C(=O)COc1ccccc1	i	0.24	i	i	i	-1	·	·	·
CC1=C(C(=O)Nc2ccc(CC(=O)NCc3ccccc3C)cc2)SCCO1	i	0.47	i	i	i	-10	·	·	·
CCNC(=O)CSc1nnc(-c2cccc(S(=O)(=O)N(CC)CC)c2)n1CCc1ccccc1	i	0.02	i	i	i	-8	·	·	·
C=CCSc1nc2sc3c(c2c(=O)n1CC)CCc1ccccc1-3	i	-0.7	i	i	i	0	i	i	i
COC(=O)c1cc(OC)c(OC)cc1NC(=S)N1CCN(C/C=C/c2ccccc2)CC1	i	-0.56	i	i	i	-11	i	i	i
O=C(NNC(=O)c1ccc(-c2ccccc2)cc1)Nc1ccc(F)cc1F	i	-0.9	i	i	i	-4	·	·	·
CCCc1ccc2oc(C(=O)N3CCN(CCC(N)=O)CC3)c(C)c2c1	i	2.1	i	i	i	-5	·	·	·
O=C(C[C@H]1C[C@H](C(=O)N2CCOCC2)[C@@]2(CCC3CCCC3)c3[nH]c4ccc(Cl)cc4c3CCN2C1=O)NCC12CC3CC(CC(C3)C1)C2	·	·	i	·	·	·	·	·	·
c1ccc(COc2ccc(OCCCN3CCCC3)cc2)cc1	i	-0.62	i	i	i	-10	·	·	·
O=C(CSc1nc(-c2ccccc2Cl)ns1)c1ccc(Cl)cc1	-12*	-1.2	i	i	i	1	46%*	i	43%*
COCC1CCN(C(=O)c2cc(COc3ccc4c(c3)CCCC4)on2)C1 (centres undefined)	i	0.39	i	i	i	-13	i	i	i
SMILES	KCNK9 inh	Kir21 inh	KCNK3 inh	KCNQ1 pot	KCNQ1 block	hERG rescue	KCNK9 inh conf	Kir21 sel	KCNK9 uninduced
NCCNC(=O)Cn1c(=O)c2c3c(sc2n(Cc2ccccc2)c1=O)CCCC3	i	-1.3	i	i	i	-4	·	·	·
CC(=O)N(CCC(Cc1ccccc1)c1ccc2c(c1)OCO2)Cc1ccccc1F (centres undefined)	-16*	-0.62	i	i	6*	-6	28%*	i	i
CCSc1nc2cc(C(=O)OC)ccc2c(=O)n1CC	i	-1.4	i	i	i	1	·	·	·
CC(C)(C)N(Cc1ccccc1)C(=O)COC(=O)c1cccc([N+](=O)[O-])c1	i	-0.13	i	i	i	-6	·	·	·
CCCSc1nc(=S)n(Cc2ccccc2)c(C)c1C(C)=O	-13*	1.5	i	i	i	-5	66%*	i	i
CCOC(=O)c1ccc(N=c2sc(C(=O)OC)cc(=O)n2Cc2ccco2)cc1	i	0.88	i	i	i	-7	i	i	38%*
CN(C)c1ccc(CN(C(=O)c2cccs2)C2CCS(=O)(=O)C2)cc1 (centres undefined)	i	-0.38	i	i	i	-13	·	·	·
Cc1nn(-c2ccccc2)c(N)c1-c1ccccc1	i	-1.1	i	i	i	-5	·	·	·
O=C(Nc1ccc(CN2CCOCC2)cc1)c1cccc(-c2cc3ccccc3oc2=O)c1	i	-1.5	i	i	i	-32	·	·	·
